{
  "source": "paper PMC6175223",
  "about": "(Journal of Clinical Pharmacology, 2018)",
  "key": {"[1]": {"experiment": "Study A: caffeine clearance in smokers and nonsmokers", "type": "in vivo, human", "conditions": "for Caffeine plasma clearance CL/F: 200 mg oral caffeine, geometric mean", "method_in_brief": "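A 200 mg oral caffeine capsule was given on day 6 after an overnight fast of ≥10 h, with a methylxanthine-free diet for ≥1 week before and during the study. Plasma caffeine and paraxanthine were sampled predose and at 0.5–12 h. LC-MS/MS, LLOQ 20 ng/mL. Noncompartmental CL/F. ANOVA on ln-transformed data with cohort as fixed effect; smoker/nonsmoker geometric means.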"}, "CYP2D6": {"tested_on": "CYP2D6", "conditions": "in vitro; earlier data, no reference given; cited from earlier work"}, "Study A": {"experiment": "Study A", "type": "in vivo, human", "conditions": "for Cmax / Vd/F / half-life / Tmax: male, human, plasma, oral, 4 mg; for Cmax / Vd/F / half-life / CL/F: geometric mean (geometric CV%); for Vd/F: Vz/F; for Tmax: median (minimum, maximum)"}, "CYP1A2": {"tested_on": "CYP1A2", "conditions": "in vitro; earlier data, no reference given; cited from earlier work"}, "[2]": {"experiment": "Study B safety assessment", "type": "in vivo, human", "method_in_brief": "(§1)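 Safety was monitored by adverse-event reporting, physical examination, vital signs, 12-lead ECG and clinical laboratory tests. Concomitant medications and AEs were recorded from signing of the consent form until a follow-up safety telephone call. SAEs made known within 28 days after the last investigational dose were also recorded, as were later SAEs suspected to be related.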"}, "CYP3A4": {"tested_on": "CYP3A4", "conditions": "in vitro; earlier data, no reference given; cited from earlier work"}, "[3]": {"conditions": "healthy adult men; cited from earlier work"}, "[4]": {"experiment": "Study A safety assessment", "type": "in vivo, human", "method_in_brief": "as §1"}, "CYP2C19": {"tested_on": "CYP2C19", "conditions": "in vitro; earlier data, no reference given; cited from earlier work"}, "Study B": {"experiment": "Study B", "type": "in vivo, human", "conditions": "for AUC(0-inf) / Cmax / Vd/F / half-life / Tmax: male, human, plasma; for Cmax / Vd/F / half-life / CL/F: geometric mean (geometric CV%); for Vd/F: Vz/F; for Tmax: median (minimum, maximum)"}, "[5]": {"conditions": "cited from earlier work"}, "[6]": {"conditions": "cited from earlier work", "remark": "listed apart in the source"}, "[7]": {"conditions": "smokers compared with nonsmokers"}, "[8]": {"conditions": "oral, 4 mg, pomalidomide 4 mg administered alone"}, "[9]": {"conditions": "oral, 4 mg, pomalidomide 4 mg administered with fluvoxamine"}, "[10]": {"conditions": "with fluvoxamine compared with alone"}, "[11]": {"conditions": "multiple dose, 0.5- to 2-mg dose range"}},
  "note": "Where two headings read alike, the source gives them in different places.",
  "data": [
    {"smiles": "Cn1c(=O)c2c(ncn2C)n(C)c1=O", "note": "[caffeine]", "values": [
      {"measurement": "Caffeine plasma clearance CL/F", "setting": "[1]; nonsmokers (cohort B)", "result": 5.3, "unit": "L/h"},
      {"measurement": "Caffeine plasma clearance CL/F", "setting": "[1]; smokers (cohort A)", "result": 9.9, "unit": "L/h"},
      {"measurement": "Caffeine clearance, fold higher in smokers than in nonsmokers", "setting": "[1]; smokers versus nonsmokers", "result": "approximately 2 fold"}
    ]},
    {"smiles": "Nc1cccc2c1C(=O)N(C1CCC(=O)NC1=O)C2=O", "note": "(stereo not shown) [pomalidomide]", "values": [
      {"measurement": "Correlation between caffeine clearance and pomalidomide clearance", "setting": "[1]; in vivo, study A", "result": "good correlation"},
      {"measurement": "Metabolism by CYP enzyme", "setting": "CYP2D6", "result": "to a minor extent"},
      {"measurement": "Cmax", "setting": "Study A; nonsmokers", "result": 56.3, "unit": "ng/mL"},
      {"measurement": "Cmax", "setting": "Study A; smokers", "result": 64.4, "unit": "ng/mL"},
      {"measurement": "Vd/F", "setting": "Study A; nonsmokers", "result": 65.8, "unit": "L"},
      {"measurement": "Vd/F", "setting": "Study A; smokers", "result": 59.7, "unit": "L"},
      {"measurement": "half-life", "setting": "Study A; t1/2, nonsmokers", "result": 7.8, "unit": "h"},
      {"measurement": "half-life", "setting": "Study A; t1/2, smokers", "result": 4.8, "unit": "h"},
      {"measurement": "Tmax", "setting": "Study A; nonsmokers", "result": 3, "unit": "h"},
      {"measurement": "Tmax", "setting": "Study A; smokers", "result": 1.8, "unit": "h"},
      {"measurement": "CL/F", "setting": "Study A; nonsmokers", "result": 5.8, "unit": "L/h"},
      {"measurement": "CL/F", "setting": "Study A; nonsmokers, listed as Pomalidomide", "result": "5.8 (19.6) L/h"},
      {"measurement": "Decrease of AUC0-inf (lower in smokers)", "setting": "Study A; [7]", "result": 32.3, "unit": "%"},
      {"measurement": "Increase of Cmax (higher in smokers)", "setting": "Study A; [7]", "result": 14.4, "unit": "%"},
      {"measurement": "Ratio (%) of geometric means, AUC0-inf", "setting": "Study A; smokers/nonsmokers", "result": 67.7, "unit": "%"},
      {"measurement": "Ratio (%) of geometric means, Cmax", "setting": "Study A; smokers/nonsmokers", "result": 114.4, "unit": "%"},
      {"measurement": "CL/F", "setting": "Study A; smokers", "result": 8.6, "unit": "L/h"},
      {"measurement": "CL/F", "setting": "Study A; smokers, listed as Pomalidomide", "result": "8.6 (32.5) L/h"},
      {"measurement": "Metabolism by CYP enzyme", "setting": "CYP1A2", "result": "capable of metabolizing pomalidomide"},
      {"measurement": "Safety and tolerability", "setting": "[2]; single oral 4 mg pomalidomide coadministered with multiple oral 50-mg doses of fluvoxamine, healthy male subjects", "result": "safe and well tolerated"},
      {"measurement": "Deaths, SAEs, or TEAEs leading to discontinuation", "setting": "[2]; study B", "result": "No deaths, SAEs, or TEAEs leading to discontinuation were reported"},
      {"measurement": "TEAEs related to the study drug", "setting": "[2]; study B", "result": "No subject reported at least 1 TEAE related to the study drug"},
      {"measurement": "Subjects reporting TEAEs", "setting": "[2]; study B overall, 1 of 15 subjects", "result": 6.7, "unit": "%"},
      {"measurement": "Metabolism by CYP enzyme", "setting": "CYP3A4", "result": "capable of metabolizing pomalidomide"},
      {"measurement": "Fraction of the dose excreted in urine as unchanged drug", "setting": "[3]", "result": "< 5.0 % of the administered dose"},
      {"measurement": "Renal excretion of pomalidomide-related material", "setting": "[3]", "result": "~73.0 % of the administered dose"},
      {"measurement": "Difference in incidence of TEAEs between smokers and nonsmokers", "setting": "[4]; only TEAEs that occurred after pomalidomide dosing", "result": "no difference"},
      {"measurement": "Safety and tolerability", "setting": "[4]; single oral dose of 4 mg in healthy male smokers and nonsmokers ≥ 40 to ≤ 80 years old", "result": "safe and well tolerated"},
      {"measurement": "Deaths", "setting": "[4]; study A", "result": "no deaths"},
      {"measurement": "Number of TEAEs suspected of being related to the study drug", "setting": "[4]; study A", "result": 22},
      {"measurement": "SAEs or severe TEAEs", "setting": "[4]; study A", "result": "No subject experienced an SAE or severe TEAE"},
      {"measurement": "Number of TEAEs reported", "setting": "[4]; study A overall", "result": 37},
      {"measurement": "Subjects reporting TEAEs suspected of being related to the study drug", "setting": "[4]; study A, 12 subjects", "result": 21.8, "unit": "%"},
      {"measurement": "Number of TEAEs of moderate severity", "setting": "[4]; study A, all presyncope, not considered related to the study drug", "result": 3},
      {"measurement": "Metabolism by CYP enzyme", "setting": "CYP2C19", "result": "to a minor extent"},
      {"measurement": "AUC(0-inf)", "setting": "Study B; oral", "result": 1190, "unit": "ng·h/mL"},
      {"measurement": "AUC(0-inf)", "setting": "Study B; oral, 4 mg", "result": 526, "unit": "ng·h/mL"},
      {"measurement": "Cmax", "setting": "Study B; [8]", "result": 49.2, "unit": "ng/mL"},
      {"measurement": "Cmax", "setting": "Study B; [9]", "result": 59.5, "unit": "ng/mL"},
      {"measurement": "Vd/F", "setting": "Study B; [8]", "result": 65.4, "unit": "L"},
      {"measurement": "Vd/F", "setting": "Study B; [9]", "result": 64, "unit": "L"},
      {"measurement": "half-life", "setting": "Study B; oral, 4 mg, t1/2, pomalidomide 4 mg administered alone", "result": 6, "unit": "h"},
      {"measurement": "half-life", "setting": "Study B; oral, 4 mg, t1/2, pomalidomide 4 mg administered with fluvoxamine", "result": 13.1, "unit": "h"},
      {"measurement": "Tmax", "setting": "Study B; [8]", "result": 3, "unit": "h"},
      {"measurement": "Tmax", "setting": "Study B; [9]", "result": 4.5, "unit": "h"},
      {"measurement": "AUC(0-inf)", "setting": "Study B; po, 4 mg", "result": 526, "unit": "ng·h/mL"},
      {"measurement": "CL/F", "setting": "Study B; pomalidomide 4 mg administered alone", "result": 7.6, "unit": "L/h"},
      {"measurement": "CL/F", "setting": "Study B; pomalidomide 4 mg administered with fluvoxamine", "result": 3.4, "unit": "L/h"},
      {"measurement": "Increase of AUC0-inf", "setting": "Study B; [10]", "result": 125.1, "unit": "%"},
      {"measurement": "Increase of Cmax", "setting": "Study B; [10]", "result": 23.7, "unit": "%"},
      {"measurement": "Ratio (%) of geometric means, AUC0-inf", "setting": "Study B; with fluvoxamine versus alone", "result": 225.1, "unit": "%"},
      {"measurement": "Ratio (%) of geometric means, Cmax", "setting": "Study B; with fluvoxamine versus alone", "result": 123.7, "unit": "%"},
      {"measurement": "Change in pomalidomide exposure (in words)", "setting": "[5]; coadministration of ketoconazole", "result": "mild increase in pomalidomide exposure that was not considered clinically relevant"},
      {"measurement": "Change in mean pomalidomide exposure (in words)", "setting": "[5]; concomitant fluvoxamine and ketoconazole, healthy men", "result": "approximately doubled"},
      {"measurement": "t1/2", "setting": "[5]; prior drug interaction study", "result": 6.1, "unit": "h"},
      {"measurement": "Increase of total drug exposure", "setting": "[5]; single 4-mg dose with CYP3A inhibitor ketoconazole versus alone", "result": 18.8, "unit": "%"},
      {"measurement": "Increase of total drug exposure", "setting": "[5]; single 4-mg dose with ketoconazole + fluvoxamine versus alone", "result": 145.7, "unit": "%"},
      {"measurement": "mean apparent terminal half-life (t1/2)", "setting": "[6]", "result": "approximately 7.5 hours"},
      {"measurement": "Accumulation (AUC and Cmax)", "setting": "[6]; [11]", "result": "less than 14.0%"},
      {"measurement": "Time to steady state", "setting": "[6]; [11]", "result": "≤ 3", "unit": "days"},
      {"measurement": "Dose proportionality of systemic exposure (AUC)", "setting": "[6]; single dose up to 50 mg", "result": "approximately dose‐proportional"}
    ]}
  ]
}
